Experimental data published in ChEMBL document CHEMBL2417474, “Synthesis, antiproliferative and anti-inflammatory activities of some novel 6-aryl-2-(p-(methanesulfonyl)phenyl)-4,5-dihydropyridazi-3(2H)-ones” (Eur J Med Chem, 2013).

Assays:
Rattus norvegicus [1] = test: Antiinflammatory activity in Wistar rat assessed as inhibition of carrageenan-induced paw edema at 0.05 mmol/kg, po administered 30 mins prior challenge measured after 5 hrs; type: functional
In short: (§1)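 Wistar rats of either sex, 150–175 g, fasted 16 h, 6 per group. Dosed orally at 0.05 mmol/kg, suspended in 1% CMC in water (10 ml/kg). 30 min later, 0.1 ml of 1% carrageenan in saline injected subplantar into the left hind paw. Paw volume read by plethysmometer at 0, 3 and 5 h. % inhibition = (1 − Vt/Vc) × 100 against the vehicle group.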

Rattus norvegicus [2] = test: Antiinflammatory activity in Wistar rat assessed as inhibition of carrageenan-induced paw edema at 0.05 mmol/kg, po administered 30 mins prior challenge measured after 3 hrs; type: functional; in short: as §1
UO-31 = test: Growth inhibition of human UO31 cells assessed as cell growth at 10 uM after 48 hrs by sulforhodamine B assay; type: functional; conditions: UO-31, 48 h, read-out: Activity
In short: (§2)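 Single-dose NCI screen. Tumor lines were cultured in medium with 5% fetal calf serum and 2 mM L-glutamine, preincubated 24 h, then given compound in DMSO. After 48 h continuous exposure, cell growth was estimated by sulforhodamine B protein assay.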

SR = test: Growth inhibition of human SR cells assessed as cell growth at 10 uM after 48 hrs by sulforhodamine B assay; type: functional; conditions: read-out: Activity; in short: as §2
MDA-MB-435 = test: Growth inhibition of human MDA-MB-435 cells assessed as cell growth at 10 uM after 48 hrs by sulforhodamine B assay; type: functional; conditions: MDA-MB-435, 48 h, read-out: Activity
[3] = Growth inhibition of human EKVX cells assessed as cell growth at 10 uM after 48 hrs by sulforhodamine B assay; type: functional; conditions: read-out: Activity
OVCAR-3 = test: Growth inhibition of human OVCAR3 cells assessed as cell growth at 10 uM after 48 hrs by sulforhodamine B assay; type: functional; conditions: OVCAR-3, 48 h, read-out: Activity
[4] = Growth inhibition of human Hs 578T cells assessed as cell growth at 10 uM after 48 hrs by sulforhodamine B assay; type: functional; conditions: read-out: Activity
RPMI-8226 = test: Growth inhibition of human RPMI8226 cells assessed as cell growth at 10 uM after 48 hrs by sulforhodamine B assay; type: functional; conditions: RPMI-8226, 48 h, read-out: Activity
K562 = test: Growth inhibition of human K562 cells assessed as cell growth at 10 uM after 48 hrs by sulforhodamine B assay; type: functional; conditions: K562, 48 h, read-out: Activity
CAKI-1 = test: Growth inhibition of human CAKI-1 cells assessed as cell growth at 10 uM after 48 hrs by sulforhodamine B assay; type: functional; conditions: CAKI-1, 48 h, read-out: Activity
SK-MEL-5 = test: Growth inhibition of human SK-MEL-5 cells assessed as cell growth at 10 uM after 48 hrs by sulforhodamine B assay; type: functional; conditions: SK-MEL-5, 48 h, read-out: Activity
SF-295 = test: Growth inhibition of human SF295 cells assessed as cell growth at 10 uM after 48 hrs by sulforhodamine B assay; type: functional; conditions: SF-295, 48 h, read-out: Activity
MDA-MB-468 = test: Growth inhibition of human MDA-MB-468 cells assessed as cell growth at 10 uM after 48 hrs by sulforhodamine B assay; type: functional; conditions: MDA-MB-468, 48 h, read-out: Activity
T47D = test: Growth inhibition of human T47D cells assessed as cell growth at 10 uM after 48 hrs by sulforhodamine B assay; type: functional; conditions: read-out: Activity; in short: as §2
Rattus norvegicus [5] = test: Ulcerogenic activity in Wistar albino rat at 0.15 mmol/kg, po measured after 6 hrs; type: toxicity, organism-based; conditions: in vivo
In short: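 Acute gastric ulcer test in Wistar rats (160–220 g) fasted 24 h, randomized into groups of six. Compound (0.15 mmol/kg) suspended in 1% w/v CMC in distilled water (10 ml/kg vehicle) was given orally, with vehicle and etoricoxib groups alongside. Animals were sacrificed under deep ether anesthesia 6 h after dosing.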

HL-60(TB) = test: Growth inhibition of human HL-60(TB) cells assessed as cell growth at 10 uM after 48 hrs by sulforhodamine B assay; type: functional; conditions: HL-60, 48 h, read-out: Activity
NCI-H522 = test: Growth inhibition of human NCI-H522 cells assessed as cell growth at 10 uM after 48 hrs by sulforhodamine B assay; type: functional; conditions: NCI-H522, 48 h, read-out: Activity
NCI-H23 = test: Growth inhibition of human NCI-H23 cells assessed as cell growth at 10 uM after 48 hrs by sulforhodamine B assay; type: functional; conditions: NCI-H23, 48 h, read-out: Activity
[6] = Growth inhibition of human NCI-ADR-RES cells assessed as cell growth at 10 uM after 48 hrs by sulforhodamine B assay; type: functional; conditions: read-out: Activity
MOLT-4 = test: Growth inhibition of human MOLT4 cells assessed as cell growth at 10 uM after 48 hrs by sulforhodamine B assay; type: functional; conditions: MOLT-4, 48 h, read-out: Activity

| Compound | inhibition in vivo at 50 µmol/kg (Rattus norvegicus [1]) [%] | inhibition in vivo at 50 µmol/kg (Rattus norvegicus [2]) [%] | also measured |
| --- | --- | --- | --- |
| CS(=O)(=O)c1ccc(N2N=C(c3ccccc3)CCC2=O)cc1 | 47.3 | 26.6 |  |
| COc1ccc(C2=NN(c3ccc(S(C)(=O)=O)cc3)C(=O)CC2)cc1 | 68.4 | 46.7 | growth at 10 µM (UO-31): 62.1%; growth at 10 µM (SR): 64%; growth at 10 µM (MDA-MB-435): 7.92% |
| CS(=O)(=O)c1ccc(N2N=C(c3ccc(-c4ccccc4)cc3)CCC2=O)cc1 | 21 | 6.6 | growth at 10 µM [3]: 29.6%; growth at 10 µM (OVCAR-3): 42.1%; growth at 10 µM [4]: 64.6% |
| Cc1ccc(-c2ncc(Cl)cc2-c2ccc(S(C)(=O)=O)cc2)cn1 [ETORICOXIB] | 86.8 | 83.3 |  |
| CC(C)(C)c1ccc(C2=NN(c3ccc(S(C)(=O)=O)cc3)C(=O)CC2)cc1 | 68.4 | 50 | growth at 10 µM (RPMI-8226): 69.6%; growth at 10 µM [4]: 70.7% |
| CS(=O)(=O)c1ccc(N2N=C(c3ccc(Cl)c(Cl)c3)CCC2=O)cc1 | 34.2 | 26.6 |  |
| CS(=O)(=O)c1ccc(N2N=C(c3ccc(Oc4ccccc4)cc3)CCC2=O)cc1 | 65.7 | 50 | growth at 10 µM (UO-31): 48.8%; growth at 10 µM (K562): 39.7%; growth at 10 µM (CAKI-1): 49.8%; growth at 10 µM (SK-MEL-5): 35.1%; growth at 10 µM [3]: 20.1%; growth at 10 µM (SF-295): 28.8%; growth at 10 µM (MDA-MB-468): 41.6%; growth at 10 µM (T47D): 44.4% |
| COc1ccc(C2=NN(c3ccc(S(C)(=O)=O)cc3)C(=O)CC2)cc1OC | 82.4 | 66.6 | Activity (Rattus norvegicus [5]): Non-toxic |
| CS(=O)(=O)c1ccc(N2N=C(c3ccc(O)c(Cl)c3)CCC2=O)cc1 | 55.2 | 43.3 | growth at 10 µM (HL-60(TB)): 66.7% |
| CS(=O)(=O)c1ccc(N2N=C(c3ccc(Cl)cc3)CCC2=O)cc1 | 36.8 | 26.6 | growth at 10 µM (NCI-H522): 25.4%; growth at 10 µM (NCI-H23): 65.3%; growth at 10 µM [6]: 58.3% |
| CS(=O)(=O)c1ccc(N2N=C(c3ccc(F)cc3)CCC2=O)cc1 | 73.6 | 60 | growth at 10 µM (MOLT-4): 44.7%; growth at 10 µM (K562): 41.8% |
| Cc1cc(C2=NN(c3ccc(S(C)(=O)=O)cc3)C(=O)CC2)ccc1O | 60.5 | 26.6 |  |
| CS(=O)(=O)c1ccc(N2N=C(c3ccc(Br)cc3)CCC2=O)cc1 | 31.5 | 10 |  |
| Cc1ccc(O)c(C2=NN(c3ccc(S(C)(=O)=O)cc3)C(=O)CC2)c1 | 86.8 | 66.6 | growth at 10 µM (UO-31): 70%; Activity (Rattus norvegicus [5]): Non-toxic |
